From ChEMBL document CHEMBL1255376, “Comparative surveillance study of telavancin activity against recently collected gram-positive clinical isolates from across the United States” (2008)
Converted amounts (≈) assume the structure as drawn.

How the values were obtained:
Staphylococcus aureus [1] = assay: Antibacterial activity against methicillin-resistant Staphylococcus aureus; format: functional
Enterococcus = assay: Antibacterial activity against vancomycin-susceptible Enterococcus; format: functional
Outline: (§1)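 MIC by CLSI broth microdilution in frozen microtiter trays holding serial dilutions of each agent, prepared from standard laboratory powders. E. faecalis ATCC 29212 and ATCC 51299, S. aureus ATCC 29213 and S. pneumoniae ATCC 49619 run in parallel as quality-control strains. Comparator susceptibility interpreted with CLSI breakpoints.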

Staphylococcus aureus [2] = assay: Antibacterial activity against methicillin-susceptible Staphylococcus aureus clinical isolate by broth microdilution method; format: functional
Outline: (§2)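 MICs by CLSI broth microdilution in frozen trays pre-loaded with serial dilutions of each agent. Quality-control strains run in parallel: E. faecalis ATCC 29212 and ATCC 51299, S. aureus ATCC 29213, S. pneumoniae ATCC 49619. Comparator susceptibility categories follow CLSI breakpoints. Methicillin resistance in staphylococci assigned from the oxacillin MIC.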

Staphylococcus warneri [3] = assay: Antibacterial activity against methicillin-susceptible coagulase-negative Staphylococcus warneri clinical isolate by broth microdilution method; format: functional; outline: as §2
Staphylococcus cohnii = assay: Antibacterial activity against methicillin-resistant coagulase-negative Staphylococcus cohnii clinical isolate by broth microdilution method; format: functional; outline: as §2
[4] = tested on: Staphylococcus epidermidis; assay: Antibacterial activity against methicillin-resistant coagulase-negative Staphylococcus epidermidis clinical isolate by broth microdilution method; format: functional; outline: as §2
Staphylococcus hominis = assay: Antibacterial activity against methicillin-resistant coagulase-negative Staphylococcus hominis clinical isolate by broth microdilution method; format: functional; outline: as §2
Mammaliicoccus sciuri = assay: Antibacterial activity against methicillin-resistant coagulase-negative Staphylococcus sciuri clinical isolate by broth microdilution method; format: functional; outline: as §2
Staphylococcus warneri [5] = assay: Antibacterial activity against methicillin-resistant coagulase-negative Staphylococcus warneri clinical isolate by broth microdilution method; format: functional; outline: as §2
Enterococcus faecium [6] = assay: Antibacterial activity against vancomycin-resistant and teichoplanin-susceptible Enterococcus faecium clinical isolate by broth microdilution method; format: functional; outline: as §2
Streptococcus agalactiae = assay: Antibacterial activity against Streptococcus agalactiae clinical isolate by broth microdilution method; format: functional; outline: as §1
Streptococcus sp. = assay: Antibacterial activity against Streptococcus sp. clinical isolate by broth microdilution method; format: functional
Outline: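 MIC by CLSI broth microdilution in frozen microtiter trays holding serial dilutions of each agent, prepared from standard laboratory powders. Comparator susceptibility interpreted with CLSI breakpoints.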

Staphylococcus aureus [7] = assay: Antibacterial activity against daptomycin-nonsusceptible Staphylococcus aureus isolate 1171055 by broth microdilution method; format: functional; outline: as §2
Staphylococcus aureus [8] = assay: Antibacterial activity against daptomycin-nonsusceptible Staphylococcus aureus isolate 1171063 by broth microdilution method; format: functional; outline: as §2
Staphylococcus aureus [9] = assay: Antibacterial activity against daptomycin-nonsusceptible Staphylococcus aureus isolate 1176127 by broth microdilution method; format: functional; outline: as §2
Staphylococcus = assay: Antibacterial activity against daptomycin-nonsusceptible coagulase-negative Staphylococcus isolate 1285835 by broth microdilution method; format: functional; outline: as §1
Staphylococcus aureus [10] = assay: Antibacterial activity against vancomycin-intermediate methicillin-resistant Staphylococcus aureus NRS74 by broth microdilution method; format: functional
Outline: (§3)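 VISA and VRSA strains from the NARSA repository were tested separately from the surveillance isolates. MICs by CLSI broth microdilution in frozen trays with serial dilutions. Quality-control strains run in parallel. Susceptibility categories follow CLSI breakpoints, and methicillin resistance was assigned from the oxacillin MIC.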

Staphylococcus aureus [11] = assay: Antibacterial activity against vancomycin-intermediate methicillin-resistant Staphylococcus aureus NRS118 by broth microdilution method; format: functional; outline: as §3
Staphylococcus aureus [12] = assay: Antibacterial activity against vancomycin-intermediate methicillin-resistant Staphylococcus aureus NRS1 by broth microdilution method; format: functional; outline: as §3
Staphylococcus aureus [13] = assay: Antibacterial activity against vancomycin-intermediate methicillin-resistant Staphylococcus aureus NRS12 by broth microdilution method; format: functional; outline: as §3
Staphylococcus aureus [14] = assay: Antibacterial activity against vancomycin-intermediate methicillin-susceptible Staphylococcus aureus NRS56 by broth microdilution method; format: functional; outline: as §3
Staphylococcus aureus [15] = assay: Antibacterial activity against vancomycin-, methicillin-resistant Staphylococcus aureus VRS1 by broth microdilution method; format: functional; outline: as §3
Staphylococcus aureus [16] = assay: Antibacterial activity against vancomycin-, methicillin-resistant Staphylococcus aureus VRS3 by broth microdilution method; format: functional; outline: as §3
Enterococcus faecium [17] = assay: Antibacterial activity against linezolid/daptomycin-nonsusceptible vancomycin-susceptible Enterococcus faecium clinical isolate by broth microdilution method; format: functional; outline: as §2
Enterococcus faecium [18] = assay: Antibacterial activity against linezolid/daptomycin-nonsusceptible vancomycin-resistant Enterococcus faecium clinical isolate by broth microdilution method; format: functional; outline: as §2
Enterococcus faecalis = assay: Antibacterial activity against linezolid/daptomycin-nonsusceptible vancomycin-susceptible Enterococcus faecalis clinical isolate by broth microdilution method; format: functional; outline: as §2
Staphylococcus aureus [19] = assay: Antibacterial activity against daptomycin-nonsusceptible Staphylococcus aureus isolate 1285404 by broth microdilution method

`CCCCCCCCCCNCCN[C@@]1(C)C[C@H](O[C@H]2[C@H](Oc3c4cc5cc3Oc3ccc(cc3Cl)[C@@H](O)[C@@H](NC(=O)[C@@H](CC(C)C)NC)C(=O)N[C@@H](CC(N)=O)C(=O)N[C@H]5C(=O)N[C@H]3C(=O)N[C@H](C(=O)N[C@H](C(=O)O)c5cc(O)c(CNCP(=O)(O)O)c(O)c5-c5cc3ccc5O)[C@H](O)c3ccc(c(Cl)c3)O4)O[C@H](CO)[C@@H](O)[C@@H]2O)O[C@@H](C)[C@H]1O` [TELAVANCIN] was tested, and the MIC50 (Staphylococcus aureus [1]) was 0.14 µM (≈ 0.246 µg/mL), the MIC90 (Enterococcus) was 1 µg/mL (≈ 0.57 µM) and the MIC50 (Staphylococcus aureus [2]) was 0.25 µg/mL (≈ 0.142 µM). For the same molecule, the MIC90 (Staphylococcus aureus [2]) was 0.5 µg/mL (≈ 0.285 µM), the MIC50 (Staphylococcus warneri [3]) was 0.25 µg/mL (≈ 0.142 µM) and the MIC90 (Staphylococcus warneri [3]) was 0.5 µg/mL (≈ 0.285 µM). It also gave an MIC50 (Staphylococcus cohnii) of 0.25 µg/mL (≈ 0.142 µM), an MIC90 (Staphylococcus cohnii) of 0.5 µg/mL (≈ 0.285 µM) and an MIC50 [4] of 0.25 µg/mL (≈ 0.142 µM). For the same molecule, the MIC90 [4] was 0.5 µg/mL (≈ 0.285 µM), the MIC50 (Staphylococcus hominis) was 0.25 µg/mL (≈ 0.142 µM) and the MIC90 (Staphylococcus hominis) was 0.5 µg/mL (≈ 0.285 µM). The MIC50 (Mammaliicoccus sciuri) was 0.25 µg/mL (≈ 0.142 µM), the MIC90 (Mammaliicoccus sciuri) was 0.5 µg/mL (≈ 0.285 µM) and the MIC50 (Staphylococcus warneri [5]) was 0.25 µg/mL (≈ 0.142 µM). The MIC90 (Staphylococcus warneri [5]) was 0.5 µg/mL (≈ 0.285 µM), the MIC50 (Enterococcus faecium [6]) was 0.25 µg/mL (≈ 0.142 µM) and the MIC90 (Enterococcus faecium [6]) was 2 µg/mL (≈ 1.14 µM). The MIC50 (Streptococcus agalactiae) was 0.06 µg/mL (≈ 0.0342 µM), the MIC90 (Streptococcus agalactiae) was 0.06 µg/mL (≈ 0.0342 µM) and the MIC50 (Streptococcus sp.) was 0.03 µg/mL (≈ 0.0171 µM). It also gave an MIC90 (Streptococcus sp.) of 0.12 µg/mL (≈ 0.0684 µM), an MIC (Staphylococcus aureus [7]) of 0.5 µg/mL (≈ 0.285 µM) and an MIC (Staphylococcus aureus [8]) of 0.5 µg/mL (≈ 0.285 µM). It also gave an MIC (Staphylococcus aureus [9]) of 0.5 µg/mL (≈ 0.285 µM), an MIC (Staphylococcus) of 0.5 µg/mL (≈ 0.285 µM) and an MIC (Staphylococcus aureus [10]) of 1 µg/mL (≈ 0.57 µM). The MIC (Staphylococcus aureus [11]) was 0.5 µg/mL (≈ 0.285 µM), the MIC (Staphylococcus aureus [12]) was 0.5 µg/mL (≈ 0.285 µM) and the MIC (Staphylococcus aureus [13]) was 0.5 µg/mL (≈ 0.285 µM). For the same molecule, the MIC (Staphylococcus aureus [14]) was 1 µg/mL (≈ 0.57 µM), the MIC (Staphylococcus aureus [15]) was 4 µg/mL (≈ 2.28 µM) and the MIC (Staphylococcus aureus [16]) was 4 µg/mL (≈ 2.28 µM). The MIC (Enterococcus faecium [17]) was 0.06 µg/mL (≈ 0.0342 µM), the MIC (Enterococcus faecium [18]) was 2 µg/mL (≈ 1.14 µM) and the MIC (Enterococcus faecalis) was 1 µg/mL (≈ 0.57 µM). It also gave an MIC (Staphylococcus aureus [19]) of 0.25 µg/mL (≈ 0.142 µM).
With `CN[C@H](CC(C)C)C(=O)N[C@H]1C(=O)N[C@@H](CC(N)=O)C(=O)N[C@H]2C(=O)N[C@H]3C(=O)N[C@H](C(=O)N[C@H](C(=O)O)c4cc(O)cc(O)c4-c4cc3ccc4O)[C@H](O)c3ccc(c(Cl)c3)Oc3cc2cc(c3O[C@@H]2O[C@H](CO)[C@@H](O)[C@H](O)[C@H]2O[C@H]2C[C@](C)(N)[C@H](O)[C@H](C)O2)Oc2ccc(cc2Cl)[C@H]1O` [VANCOMYCIN] the MIC50 (Staphylococcus aureus [1]) was 0.69 µM (≈ 1 µg/mL), the MIC50 (Staphylococcus aureus [2]) was 1 µg/mL (≈ 0.69 µM) and the MIC90 (Staphylococcus aureus [2]) was 1 µg/mL (≈ 0.69 µM). It also gave an MIC50 (Staphylococcus warneri [3]) of 1 µg/mL (≈ 0.69 µM), an MIC90 (Staphylococcus warneri [3]) of 2 µg/mL (≈ 1.38 µM) and an MIC50 (Staphylococcus cohnii) of 2 µg/mL (≈ 1.38 µM). The MIC90 (Staphylococcus cohnii) was 2 µg/mL (≈ 1.38 µM), the MIC50 [4] was 2 µg/mL (≈ 1.38 µM) and the MIC90 [4] was 2 µg/mL (≈ 1.38 µM). The MIC50 (Staphylococcus hominis) was 2 µg/mL (≈ 1.38 µM), the MIC90 (Staphylococcus hominis) was 2 µg/mL (≈ 1.38 µM) and the MIC50 (Mammaliicoccus sciuri) was 2 µg/mL (≈ 1.38 µM). It also gave an MIC90 (Mammaliicoccus sciuri) of 2 µg/mL (≈ 1.38 µM), an MIC50 (Staphylococcus warneri [5]) of 2 µg/mL (≈ 1.38 µM) and an MIC90 (Staphylococcus warneri [5]) of 2 µg/mL (≈ 1.38 µM). The MIC50 (Enterococcus faecium [6]) was 128 µg/mL (≈ 88.3 µM), the MIC90 (Enterococcus faecium [6]) was 512 µg/mL (≈ 353 µM) and the MIC50 (Streptococcus agalactiae) was 0.5 µg/mL (≈ 0.345 µM). The MIC90 (Streptococcus agalactiae) was 0.5 µg/mL (≈ 0.345 µM), the MIC50 (Streptococcus sp.) was 0.5 µg/mL (≈ 0.345 µM) and the MIC90 (Streptococcus sp.) was 0.5 µg/mL (≈ 0.345 µM). The MIC (Staphylococcus) was 2 µg/mL (≈ 1.38 µM), the MIC (Staphylococcus aureus [15]) was greater than 32 µg/mL and the MIC (Staphylococcus aureus [16]) was greater than 32 µg/mL.
